# RGS4 act: potentiators or activators of RGS4 | B-score at 10 µM | 0.92% of 310,000 active | HEK293 M3R/inducible RGS4, carbachol calcium flux Fluo4; hits give low values;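 active means B-score of the integrated calcium signal more than 4 SD below the library mean, with starting fluorescence not abnormally high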;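 further: negative B-score means reduced calcium response which marks RGS4 activation or potentiation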
#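 Assay system: HEK293 FlpIn-TREx cells, stable M3R, doxycycline-inducible RGS4 / Probe or stimulus: carbachol, ECmax concentration / Times: overnight RGS4 induction, 30 min dye load 37 °C, 20 min compound RT / Signal: kinetic calcium fluorescence imaging with Fluo4-AM dye, 2 µM / Measure: Agonist-evoked peak-minus-minimum fluorescence over baseline, integrated ratio, B score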
# MrgX1 allo act: human MrgX1 positive allosteric modulation, primary screen; Q96LB2; MrgX1-HEK293, Fluo-4 calcium flux, FDSS; hits give high values; B-score at 10 µM; 0.63% of 310,000 active; AID 588675;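 active means plate-corrected calcium response at least 3 library SD above typical, normal starting fluorescence, not activating the receptor alone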;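 further: compound read alongside a low EC10 to EC30 dose of BAM8-22 agonist; peak minus trough fluorescence over baseline measured at the second addition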
# Target sequence (Q96LB2 whole entry, looked up): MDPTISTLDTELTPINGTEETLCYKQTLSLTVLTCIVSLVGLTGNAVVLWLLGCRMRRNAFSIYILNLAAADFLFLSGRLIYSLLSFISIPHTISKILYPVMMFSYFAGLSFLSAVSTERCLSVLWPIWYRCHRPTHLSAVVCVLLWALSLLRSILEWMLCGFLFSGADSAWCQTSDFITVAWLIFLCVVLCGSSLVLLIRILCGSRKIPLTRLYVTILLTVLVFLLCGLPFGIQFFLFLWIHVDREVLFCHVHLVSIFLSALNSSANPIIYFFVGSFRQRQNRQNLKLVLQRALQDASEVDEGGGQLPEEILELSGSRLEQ
# MrgX1 antag: antagonists of human MrgX1 receptor; MRGX1-HEK293 calcium flux, Fluo-4, BAM8-22 antagonism; hits give low values; B-score at 10 µM; 1.3% of 310,000 active;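 active means calcium-response B-score plate-corrected more than 3 library SD below zero, starting fluorescence within 5 deviations, no agonist response on first addition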;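 further: peak minus trough fluorescence over baseline after final BAM8-22 challenge near maximal dose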
# MrgX1 agonist: agonists of human MrgX1 receptor; Q96LB2; MrgX1-HEK293 cells, Fluo-4 calcium fluorescence, agonist mode; hits give high values; B-score at 10 µM; 0.44% of 310,000 active; AID 588627;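 active means calcium response B-score plate-corrected fluorescence ratio at least 3 library SD, with starting fluorescence B-score inside 5 SD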
#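 Test system: Stable human MrgX1 HEK293 cell line | Schedule: Overnight plating before 1 h dye loading | Read-out basis: Baseline-normalised fluorescence change ratio, B-scored | Detection: Kinetic calcium dye fluorescence, Fluo-4 NW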
# RGS4 inh: inhibitors of human RGS4; P49798; HEK293 M3R/RGS4 inducible, Fluo-4 calcium flux; hits give high values; triggered by carbachol at its EC20; B-score at 10 µM; 0.45% of 310,000 active;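 active means B-score, a plate-corrected calcium signal, over three deviations above library mean, with baseline fluorescence within five deviations of library mean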;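 further: RGS4 expression induced by doxycycline in cells with stable M3 receptor; B-score is computed from the integrated fluorescence ratio over baseline after carbachol; higher B-score means a larger calcium signal and so more RGS4 inhibition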
# Target sequence (P49798 whole entry, looked up): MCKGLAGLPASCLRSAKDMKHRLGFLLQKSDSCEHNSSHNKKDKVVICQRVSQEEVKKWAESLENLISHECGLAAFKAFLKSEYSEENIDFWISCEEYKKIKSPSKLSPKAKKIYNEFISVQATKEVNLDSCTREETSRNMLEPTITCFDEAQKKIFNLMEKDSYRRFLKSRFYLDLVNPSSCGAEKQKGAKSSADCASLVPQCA
# RGS4 act valid: RGS4 activation, validation assay; shares compounds with RGS4 act; HEK293 M3R/RGS4 inducible, carbachol calcium flux Fluo4; inhibition, % at 10 µM; 89% of 1,100 active; AID 602282;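 active means inhibition above 3 SD of the buffer control wells, cut at about 41% in these data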;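 further: signal is the integrated peak-minus-minimum Fluo4 fluorescence over baseline ratio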
# RGS4 act ctr: RGS4 activator counter-screen hit in non-induced cells | inhibition, % at 10 µM | shares compounds with RGS4 act | 82% of 1,100 active | HEK293 M3R non-induced RGS4, Fluo4 calcium flux; after carbachol challenge at its EC90;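 active means inhibition exceeding 3 SD of buffer-only control wells, cut at about 26% in these data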;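 further: percent drop in integrated peak-minus-baseline over baseline Fluo4 ratio after carbachol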
# Starred values were filed as active, the others as inactive; i = inactive; x = no result given. In the library only some 3.5% were active in any assay of this set; here they are far more common.
SMILES,RGS4 act,MrgX1 allo act,MrgX1 antag,MrgX1 agonist,RGS4 inh,RGS4 act valid,RGS4 act ctr
CCOC(=O)c1cc2sc(C)cc2n1CCCN1C(=O)c2ccccc2C1=O,-7.8*,i,i,i,i,90*,42*
CC(=O)c1sc(NC(=O)Cc2c(F)cccc2Cl)nc1C,i,i,i,i,i,x,x
CCOC(=O)c1[nH]c2ccc(Br)cc2c1NC(=O)CCN1CCCC(C)(C)C1,-14*,i,i,i,i,94*,74*
COc1cccc(-c2c(C(=O)N/N=C/c3ccc(C)s3)nnn2-c2nonc2N)c1,i,i,i,i,i,x,x
O=C(CSc1nc2ccccc2o1)N/N=C/c1ccco1,i,i,i,i,i,x,x
CC1CCCN(CCCNC(=O)C2CCC(CNS(=O)(=O)c3cccc4nsnc34)CC2)C1 (configuration not stated),i,i,i,i,i,x,x
Cc1cc(C(=O)NCC(=O)Nc2c(C)cccc2C)c(C)o1,i,i,i,i,i,x,x
CCc1nc2ccccc2c(C(=O)O)c1C,i,i,i,i,i,x,x
CCSc1nc2sc3c(c2c(=O)n1-c1ccccc1)CCN(C(C)C)C3,-7.9*,i,i,i,i,64*,0
CCCCc1cc(O)c(CCCC)c(O)c1,-8*,i,-11*,i,i,92*,88*
CCOC(=O)C1CCN(Cc2cccc(Oc3ccc(Cl)cc3)c2)CC1,i,i,i,i,i,x,x
COC(=O)CCc1cccc(CCC(=O)OC)c1,i,i,i,i,i,x,x
Cc1c(C(=O)N(C)C2CCCCC2)sc2ncnc(N3CCN(c4ccccc4)CC3)c12,-9.7*,i,i,i,i,0,28*
CSCC[C@H](NC(=O)OC(C)(C)C)C(=O)N/N=C/c1ccc2nccnc2c1,-12*,i,i,i,i,0,0
CC1CC(C)CN(C(=O)c2cc(-c3ccncc3)nc3ccccc23)C1 (configuration not stated),i,i,i,i,i,x,x
O=C(Nc1ccc(Cl)cc1)N(C1=NCCC1)c1ccc(OC(F)F)cc1,-10*,i,i,i,i,92*,92*
O=C(Nc1cc(C(F)(F)F)ccc1Cl)c1ccncc1,i,i,i,i,i,x,x
O=C(NCc1ccc2c(c1)OCO2)c1ccc2c(c1)N(Cc1c(F)cccc1Cl)C(=O)CS2,-7.7*,i,i,i,i,93*,60*
Cc1ccc(N2CCN(C(=O)c3cc(COc4c(C)cccc4C)on3)CC2)c(C)c1,-7.7*,i,i,i,i,70*,32*
Cc1cc(N2CCCCC2)nc2ccccc12,i,i,i,i,i,x,x
CC(C)(C)OC(=O)N1CCC(C(=O)NCC2CCCO2)CC1 (configuration not stated),i,i,i,i,i,x,x
Cc1ccc(O)c(C(=O)c2cnc(/N=C(\N)N(C)C)nc2)c1,-8.8*,i,i,i,i,90*,69*
CN(C)CC/C=C1\c2ccccc2COc2ccccc21,-8*,i,i,i,i,94*,93*
CCOc1ccc(NC(=O)CN(C)C(=O)CCNC(=O)c2ccc(Br)cc2)cc1OCC,i,i,i,i,i,x,x
CN(C)C(CNC(=O)c1ccc(C2SCCS2)cc1)c1ccccc1 (configuration not stated),-10*,i,i,i,i,94*,80*
SMILES,RGS4 act,MrgX1 allo act,MrgX1 antag,MrgX1 agonist,RGS4 inh,RGS4 act valid,RGS4 act ctr
O=C(Nc1ccccc1C(=O)O)c1cc(S(=O)(=O)N2CCCCCC2)ccc1Cl,-8.4*,i,i,i,i,0,0
COc1ccc(Nc2nc(NCC3CCCO3)c3ccccc3n2)c(OC)c1 (configuration not stated),-7.7*,i,i,i,i,38*,84*
O=C(NCCc1ccc(F)cc1)c1cccc(NC(=O)c2ccccc2)c1,-7.7*,i,i,i,i,56*,0
Cc1ccc(-n2c(C)cc(/C=c3/sc4nc5ccccc5n4c3=O)c2C)cc1,i,i,i,i,i,x,x
FC(F)(F)c1cc(N2CCN(Cc3ccccc3)CC2)c2ccccc2n1,i,i,i,i,i,x,x
COc1ccccc1CNCC(=O)Nc1ccccc1-n1cccc1,i,i,i,i,i,x,x
COc1ccc(-c2csc3ncnc(N4CCN(c5ccc(OC)cc5)CC4)c23)cc1,i,i,i,i,i,x,x
Cc1ccc(C)c(S(=O)(=O)N2CCCOC2CNC(=O)C(=O)NCCN2CCOCC2)c1 (configuration not stated),i,i,i,i,i,x,x
O=C(O)Cn1cnc2c(oc3ccccc32)c1=O,i,i,i,i,i,x,x
O=C(c1ccco1)N1CCN(C(=S)Nc2ccccc2C(F)(F)F)CC1,i,i,i,i,i,x,x
Cc1cccc2cc3c(N)c(C(=O)Nc4ccc(N5CCOCC5)cc4)sc3nc12,-11*,i,-5.4*,i,i,92*,74*
COc1ccc([N+](=O)[O-])c(OC)c1C(=O)NC(=O)Nc1nc(C)nc(C)n1,i,i,i,i,i,x,x
CC(=O)c1ccc(N2CCN(C(=O)c3cc(-c4ccncc4)nc4ccc(Br)cc34)CC2)cc1,-9.3*,i,i,i,i,68*,0
CCOC(=O)C1=C(CC)Nc2ccccc2N=C1NC(=O)c1oc2ccccc2c1C,-12*,i,i,i,i,84*,52*
O=C(CNC(=O)c1cccs1)OCC(=O)c1ccccc1,i,i,i,i,i,x,x
Cc1cc(C(=O)OCC(=O)NCCC(C)C)c2ccccc2n1,i,i,i,i,i,x,x
O=C(COC(=O)CN1C(=O)COc2ccccc21)NC1CCCCC1,i,i,i,i,i,x,x
Brc1cccc(-c2cnc3n2CCCCC3)c1,-7.9*,i,i,i,i,84*,56*
Brc1cccc(OCCCN2CCCCCC2)c1,-8.5*,i,i,i,i,76*,84*
